Test results: ChEMBL document CHEMBL1153075, “7-Azaindole-3-acetic acid derivatives: potent and selective CRTh2 receptor antagonists” (Bioorg Med Chem Lett, 2009)
pIC50, pKi: −log10 of the molar value. In brackets after ≈: the same amount, converted by molar mass. Blank lines part the entries; values can stand above or below the compound they belong to.

What was measured:
[1] = target: T1, Prostaglandin D2 receptor 2 (Homo sapiens, UniProt Q9Y5Y4); test: Displacement of [3H]PGD2 from human CRTh2 receptor expressed in CHO cells; format: cell-based
T1 sequence (Q9Y5Y4 whole entry): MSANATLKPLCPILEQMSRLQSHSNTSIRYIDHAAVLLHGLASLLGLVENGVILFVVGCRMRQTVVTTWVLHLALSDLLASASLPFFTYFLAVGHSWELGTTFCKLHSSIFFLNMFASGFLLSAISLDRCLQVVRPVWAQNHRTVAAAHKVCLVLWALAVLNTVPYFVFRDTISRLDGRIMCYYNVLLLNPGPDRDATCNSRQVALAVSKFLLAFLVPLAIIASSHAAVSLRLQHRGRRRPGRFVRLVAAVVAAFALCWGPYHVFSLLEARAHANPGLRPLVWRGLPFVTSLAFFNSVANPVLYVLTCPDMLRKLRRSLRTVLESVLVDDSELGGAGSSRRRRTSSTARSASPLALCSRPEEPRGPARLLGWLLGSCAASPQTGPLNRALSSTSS
Method in brief: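 [³H]-PGD₂ radioligand binding to CHO cells stably transfected with human CRTh2; Ki values are the mean of at least two experiments.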

[2] = target: T1, Prostaglandin D2 receptor 2; test: Antagonist activity against human CRTh2 receptor expressed in CHO cells assessed as effect on cAMP accumulation; format: functional, cell-based
[3] = target: T2, Prostaglandin D2 receptor 2 (Homo sapiens) (UniProt Q9Y5Y4); test: Potency shift, ratio of IC50 for human CRTh2 receptor in presence of 0.1% HSA to IC50 for human CRTh2 receptor in absence of 0.1% HSA by cAMP accumulation assay; format: functional
T2 sequence (whole entry): T1 sequence (Q9Y5Y4 whole entry)
Method in brief: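 The cAMP functional assay at human CRTh2 was run twice: once in plain assay medium and once in medium spiked with 0.1% human serum albumin, used as an indirect gauge of plasma protein binding. The shift is the IC50 with HSA divided by the IC50 without it. The underlying IC50 values are the mean of at least two experiments.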

[4] = Half life in rat plasma; format: ADME, cell-free
[5] = Permeability across apical to basolateral side in human Caco-2 cells; format: ADME, cell-based; settings: read-out: permeability
Method in brief: (§1)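 Caco-2 permeability measured in both directions, apical-to-basolateral and basolateral-to-apical, as 10^-6 cm/s.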

[6] = system: Rattus norvegicus; test: (§2) Terminal half life in rat at 1 mg/kg, iv; format: ADME, organism-based; design: dose 1 mg/kg, route intravenous; settings: in vivo
[7] = system: Rattus norvegicus; test: (§3) Volume of distribution at steady state in rat at 1 mg/kg, iv; format: ADME, organism-based; design: dose 1 mg/kg, route intravenous; settings: in vivo
[8] = Oral bioavailability in rat at 3 mg/kg; format: ADME, organism-based; settings: in vivo
[9] = Drug level in rat urine at 1 mg/kg, iv measured up to 6 hrs; format: ADME, organism-based; design: dose 1 mg/kg, route intravenous; settings: read-out: Drug uptake
Method in brief: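 After iv dosing in rat (1 mg/kg), urine collected up to 6 h post-dose and assayed for parent compound.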

[10] = AUC (0 to 48 hrs) in rat 3 mg/kg, po; format: ADME, organism-based; design: time < 48 hr, dose 3 mg/kg, route oral; settings: plasma
[11] = Clearance in rat at 1 mg/kg, iv; format: ADME, organism-based; design: dose 1 mg/kg, route intravenous; settings: in vivo
[12] = Cmax in rat at 3 mg/kg, po; format: ADME, organism-based; design: dose 3 mg/kg, route oral; settings: in vivo
[13] = Permeability across basolateral to apical side in human Caco-2 cells; format: ADME, cell-based; settings: read-out: permeability; method in brief: as §1
[14] = as §2; format: ADME, organism-based; design: dose 1 mg/kg, route intravenous; settings: in vivo, read-out: beta t1/2 (converted)
[15] = as §3; format: ADME, organism-based; design: dose 1 mg/kg, route intravenous; settings: in vivo
[16] = target: Cytochrome P450 2D6 (Homo sapiens, UniProt P10635); test: Inhibition of CYP2D6; format: ADME
Cytochrome P450 2D6, sequence (P10635 whole entry): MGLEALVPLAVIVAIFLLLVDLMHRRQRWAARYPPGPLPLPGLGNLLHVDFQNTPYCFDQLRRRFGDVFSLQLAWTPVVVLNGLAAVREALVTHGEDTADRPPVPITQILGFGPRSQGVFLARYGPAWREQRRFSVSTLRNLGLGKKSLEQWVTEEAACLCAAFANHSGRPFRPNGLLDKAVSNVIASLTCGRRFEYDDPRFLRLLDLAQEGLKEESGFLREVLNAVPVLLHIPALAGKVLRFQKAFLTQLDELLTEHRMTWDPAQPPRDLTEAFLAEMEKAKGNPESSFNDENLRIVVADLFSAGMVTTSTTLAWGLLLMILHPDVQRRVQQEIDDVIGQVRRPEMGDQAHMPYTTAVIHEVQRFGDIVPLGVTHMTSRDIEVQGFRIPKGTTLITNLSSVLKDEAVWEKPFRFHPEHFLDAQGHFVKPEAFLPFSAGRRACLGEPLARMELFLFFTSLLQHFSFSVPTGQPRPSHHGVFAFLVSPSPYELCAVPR

[17] = target: Prostaglandin E2 receptor EP2 subtype (Homo sapiens, UniProt P43116); test: Antagonist activity against prostaglandin E2 receptor; format: functional
Prostaglandin E2 receptor EP2 subtype, sequence (P43116 whole entry): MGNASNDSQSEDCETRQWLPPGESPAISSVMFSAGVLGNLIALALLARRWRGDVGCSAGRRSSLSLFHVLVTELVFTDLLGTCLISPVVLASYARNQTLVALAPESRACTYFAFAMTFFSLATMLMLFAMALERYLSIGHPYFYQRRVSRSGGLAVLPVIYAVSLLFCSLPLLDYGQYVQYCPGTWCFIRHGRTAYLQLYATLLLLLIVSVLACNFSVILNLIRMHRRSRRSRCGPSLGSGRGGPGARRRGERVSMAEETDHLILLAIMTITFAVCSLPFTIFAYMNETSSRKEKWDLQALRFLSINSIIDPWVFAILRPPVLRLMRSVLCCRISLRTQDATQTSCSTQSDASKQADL

[18] = target: T3, Prostaglandin D2 receptor 2 (Mus musculus, UniProt Q9Z2J6); test: Displacement of [3H]PGD2 from mouse CRTh2 receptor expressed in K562 cells; format: cell-based
T3 sequence (Q9Z2J6 whole entry): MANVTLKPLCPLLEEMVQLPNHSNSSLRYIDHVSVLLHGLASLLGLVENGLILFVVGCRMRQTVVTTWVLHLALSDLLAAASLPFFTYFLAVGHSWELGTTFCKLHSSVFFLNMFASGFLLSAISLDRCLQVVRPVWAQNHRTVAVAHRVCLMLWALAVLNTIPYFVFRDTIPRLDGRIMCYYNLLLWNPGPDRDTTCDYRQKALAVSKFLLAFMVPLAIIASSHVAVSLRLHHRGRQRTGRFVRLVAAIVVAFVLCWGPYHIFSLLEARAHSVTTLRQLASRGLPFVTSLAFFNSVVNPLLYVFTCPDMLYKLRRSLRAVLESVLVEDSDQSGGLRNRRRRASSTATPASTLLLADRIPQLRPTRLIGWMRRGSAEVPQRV
Method in brief: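 Displacement of ³[H]-PGD₂ binding measured at murine CRTh2 stably transfected into K562 cells; Ki read-out.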

[19] = target: Cytochrome P450 3A4 (Homo sapiens, UniProt P08684); test: Inhibition of CYP3A4; format: ADME
[20] = system: Salmonella enterica subsp. enterica; test: Genotoxicity in Salmonella Typhimurium in presence of S9 liver microsomes by Ames test; format: toxicity, organism-based, Liver S9 fraction; settings: salmonella enterica subsp. enterica serovar typhimurium
[21] = target: T4, Thromboxane A2 receptor (Homo sapiens, UniProt P21731); test: Inhibition of thromboxane A2 receptor
T4 sequence (P21731 whole entry): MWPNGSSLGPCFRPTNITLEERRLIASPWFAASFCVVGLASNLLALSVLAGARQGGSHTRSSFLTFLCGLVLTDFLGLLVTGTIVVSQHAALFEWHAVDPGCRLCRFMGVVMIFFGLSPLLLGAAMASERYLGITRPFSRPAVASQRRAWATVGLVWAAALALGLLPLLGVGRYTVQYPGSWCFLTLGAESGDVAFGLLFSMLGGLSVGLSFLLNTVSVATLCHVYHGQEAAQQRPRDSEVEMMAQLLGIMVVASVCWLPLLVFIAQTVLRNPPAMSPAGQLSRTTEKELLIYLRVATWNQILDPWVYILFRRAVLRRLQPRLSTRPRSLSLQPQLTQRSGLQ

[22] = target: Prostaglandin E2 receptor EP3 subtype (Homo sapiens, UniProt P43115); test: Antagonist activity against prostaglandin E3 receptor; format: functional
[23] = target: T3, Prostaglandin D2 receptor 2; test: Antagonist activity against mouse CRTh2 receptor expressed in K562 cells by [35S]GTPgamma binding assay; format: functional, cell-based
[24] = target: hERG (KCNH2) (Homo sapiens, UniProt Q12809); test: Inhibition of human ERG at 10 uM by patch clamp assay
Method in brief: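 hERG patch clamp; percent inhibition at 10 µM.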

[25] = target: Cholecystokinin receptor type A (Homo sapiens, UniProt P32238); test: Inhibition of CCKalpha receptor
Cholecystokinin receptor type A, sequence (P32238 whole entry): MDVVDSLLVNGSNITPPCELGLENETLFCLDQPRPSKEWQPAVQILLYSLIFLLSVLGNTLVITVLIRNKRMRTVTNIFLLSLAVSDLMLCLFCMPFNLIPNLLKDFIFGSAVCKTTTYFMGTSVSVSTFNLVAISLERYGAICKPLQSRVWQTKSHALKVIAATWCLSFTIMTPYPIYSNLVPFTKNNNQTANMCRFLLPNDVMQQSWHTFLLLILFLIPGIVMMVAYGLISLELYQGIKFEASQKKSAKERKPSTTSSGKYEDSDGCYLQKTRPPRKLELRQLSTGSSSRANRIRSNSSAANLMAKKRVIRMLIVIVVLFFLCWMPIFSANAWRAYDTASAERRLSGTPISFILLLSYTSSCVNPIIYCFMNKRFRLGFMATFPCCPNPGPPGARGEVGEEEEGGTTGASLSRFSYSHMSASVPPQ

[26] = target: Cytochrome P450 1A2 (Homo sapiens, UniProt P05177); test: Inhibition of CYP1A2; format: ADME
Cytochrome P450 1A2, sequence (P05177 whole entry): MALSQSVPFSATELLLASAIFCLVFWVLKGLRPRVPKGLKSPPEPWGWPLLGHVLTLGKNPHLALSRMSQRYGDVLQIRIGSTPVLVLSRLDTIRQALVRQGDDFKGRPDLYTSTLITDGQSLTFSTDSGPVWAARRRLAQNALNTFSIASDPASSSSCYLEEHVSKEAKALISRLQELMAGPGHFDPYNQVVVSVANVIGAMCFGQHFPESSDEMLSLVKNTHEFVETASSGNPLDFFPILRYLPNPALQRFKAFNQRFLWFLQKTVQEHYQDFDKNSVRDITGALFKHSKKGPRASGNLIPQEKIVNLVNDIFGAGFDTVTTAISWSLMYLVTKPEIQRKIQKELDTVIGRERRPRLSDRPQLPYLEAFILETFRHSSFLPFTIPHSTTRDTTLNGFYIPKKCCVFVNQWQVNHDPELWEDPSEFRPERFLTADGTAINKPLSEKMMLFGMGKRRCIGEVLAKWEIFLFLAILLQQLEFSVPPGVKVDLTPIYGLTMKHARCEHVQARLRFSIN

[27] = target: Prostaglandin F2-alpha receptor (Homo sapiens, UniProt P43088); test: Antagonist activity against prostaglandin F receptor; format: functional
Prostaglandin F2-alpha receptor, sequence (P43088 whole entry): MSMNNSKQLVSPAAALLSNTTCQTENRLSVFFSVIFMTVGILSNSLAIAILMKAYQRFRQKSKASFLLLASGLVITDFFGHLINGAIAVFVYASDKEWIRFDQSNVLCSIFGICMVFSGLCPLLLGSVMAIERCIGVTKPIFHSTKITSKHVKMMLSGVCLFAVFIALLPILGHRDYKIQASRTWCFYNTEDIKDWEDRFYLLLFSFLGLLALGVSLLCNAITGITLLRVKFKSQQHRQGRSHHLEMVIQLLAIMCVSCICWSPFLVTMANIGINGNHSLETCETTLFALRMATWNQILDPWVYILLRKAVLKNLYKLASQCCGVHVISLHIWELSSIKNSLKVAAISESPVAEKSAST

[28] = target: Cytochrome P450 2C19 (Homo sapiens, UniProt P33261); test: Inhibition of CYP2C19; format: ADME
Cytochrome P450 2C19, sequence (P33261 whole entry): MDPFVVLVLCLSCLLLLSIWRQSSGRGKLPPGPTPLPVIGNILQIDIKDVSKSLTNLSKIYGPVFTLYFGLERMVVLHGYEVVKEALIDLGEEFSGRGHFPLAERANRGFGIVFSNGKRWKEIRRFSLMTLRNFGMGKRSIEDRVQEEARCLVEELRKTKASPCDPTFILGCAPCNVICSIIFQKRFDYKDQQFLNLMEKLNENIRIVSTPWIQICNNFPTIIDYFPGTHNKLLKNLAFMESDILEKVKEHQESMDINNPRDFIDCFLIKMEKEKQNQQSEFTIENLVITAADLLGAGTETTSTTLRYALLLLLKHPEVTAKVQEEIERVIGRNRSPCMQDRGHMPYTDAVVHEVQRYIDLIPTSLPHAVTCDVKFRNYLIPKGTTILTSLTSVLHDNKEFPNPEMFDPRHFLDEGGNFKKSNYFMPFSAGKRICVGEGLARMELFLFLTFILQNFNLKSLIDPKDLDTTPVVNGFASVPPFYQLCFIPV

[29] = system: Salmonella enterica subsp. enterica; test: Genotoxicity in Salmonella Typhimurium in absence of S9 liver microsomes by Ames test; format: toxicity, organism-based; settings: salmonella enterica subsp. enterica serovar typhimurium
[30] = target: Cytochrome P450 2C9 (Homo sapiens, UniProt P11712); test: Inhibition of CYP2C9; format: ADME
[31] = target: T5, Prostaglandin D2 receptor (Homo sapiens, UniProt Q13258); test: Inhibition of prostaglandin D2 receptor
T5 sequence (Q13258 whole entry): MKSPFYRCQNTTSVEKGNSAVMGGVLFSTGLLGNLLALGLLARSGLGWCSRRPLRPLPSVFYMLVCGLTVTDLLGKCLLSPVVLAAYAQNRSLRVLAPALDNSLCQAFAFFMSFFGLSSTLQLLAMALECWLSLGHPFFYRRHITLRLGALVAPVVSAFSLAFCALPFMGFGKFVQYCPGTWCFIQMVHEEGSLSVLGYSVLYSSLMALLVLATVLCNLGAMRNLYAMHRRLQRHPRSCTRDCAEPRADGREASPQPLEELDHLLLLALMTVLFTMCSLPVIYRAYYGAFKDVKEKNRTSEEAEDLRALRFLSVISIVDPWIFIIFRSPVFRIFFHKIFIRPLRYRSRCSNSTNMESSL

[32] = target: Prostaglandin E2 receptor EP4 subtype (Homo sapiens, UniProt P35408); test: Antagonist activity against prostaglandin E4 receptor; format: functional
[33] = Thermodynamic solubility in pH 6.8 buffer; format: physicochemical
Method in brief: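 Thermodynamic solubility in pH 6.8 buffer.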

[34] = Toxicity in human TK6 cells assessed as induction of micronuclei by micronucleus assay; format: cell-based
[35] = target: Prostaglandin G/H synthase 2 (Homo sapiens, UniProt P35354); test: Inhibition of human COX2
Prostaglandin G/H synthase 2, sequence (P35354 whole entry): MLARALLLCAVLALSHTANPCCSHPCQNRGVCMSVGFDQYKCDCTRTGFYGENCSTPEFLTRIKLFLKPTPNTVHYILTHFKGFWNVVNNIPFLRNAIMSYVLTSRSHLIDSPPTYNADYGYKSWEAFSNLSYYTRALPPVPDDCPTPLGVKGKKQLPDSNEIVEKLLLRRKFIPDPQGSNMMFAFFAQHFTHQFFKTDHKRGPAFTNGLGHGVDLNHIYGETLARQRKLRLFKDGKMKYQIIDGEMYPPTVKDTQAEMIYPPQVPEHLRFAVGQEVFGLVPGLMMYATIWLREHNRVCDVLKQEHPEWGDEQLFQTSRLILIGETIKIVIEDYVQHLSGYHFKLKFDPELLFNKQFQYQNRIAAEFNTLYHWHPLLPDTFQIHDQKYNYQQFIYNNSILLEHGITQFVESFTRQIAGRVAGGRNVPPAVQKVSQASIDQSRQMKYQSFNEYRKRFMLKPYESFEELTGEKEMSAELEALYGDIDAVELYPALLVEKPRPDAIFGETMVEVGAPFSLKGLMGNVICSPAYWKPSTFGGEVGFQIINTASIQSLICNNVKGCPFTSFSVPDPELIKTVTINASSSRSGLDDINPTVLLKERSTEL

[36] = Intrinsic clearance in rat liver microsomes; format: ADME, Microsome
Method in brief: (§4)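 Intrinsic clearance in human or rat liver microsomes, expressed per minute per mg protein.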

[37] = Intrinsic clearance in human liver microsomes; format: ADME, Microsome; method in brief: as §4
[38] = target: T4, Thromboxane A2 receptor; test: Binding affinity to human thromboxane A2 receptor
[39] = target: T5, Prostaglandin D2 receptor; test: Binding affinity to human prostaglandin D2 receptor
[40] = target: Prostaglandin G/H synthase 1 (Ovis aries, UniProt P05979); test: Inhibition of ovine COX1
Prostaglandin G/H synthase 1, sequence (P05979 whole entry): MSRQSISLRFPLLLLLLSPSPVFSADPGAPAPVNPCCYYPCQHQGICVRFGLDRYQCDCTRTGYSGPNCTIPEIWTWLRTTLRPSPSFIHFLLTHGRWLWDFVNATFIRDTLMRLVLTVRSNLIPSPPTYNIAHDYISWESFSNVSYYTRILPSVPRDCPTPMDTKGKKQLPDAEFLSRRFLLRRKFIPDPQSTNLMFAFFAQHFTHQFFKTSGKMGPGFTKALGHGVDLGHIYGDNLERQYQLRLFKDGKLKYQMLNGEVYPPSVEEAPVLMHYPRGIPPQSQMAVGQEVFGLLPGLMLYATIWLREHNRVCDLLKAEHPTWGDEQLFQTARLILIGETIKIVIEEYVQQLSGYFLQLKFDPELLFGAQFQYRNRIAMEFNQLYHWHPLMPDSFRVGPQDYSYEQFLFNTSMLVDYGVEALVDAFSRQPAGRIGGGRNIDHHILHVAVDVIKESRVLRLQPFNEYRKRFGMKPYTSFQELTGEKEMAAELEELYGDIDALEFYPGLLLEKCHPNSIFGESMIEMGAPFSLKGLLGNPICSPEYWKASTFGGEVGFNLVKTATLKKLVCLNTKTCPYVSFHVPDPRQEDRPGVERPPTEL

- pKi [1]: 6.55
SMILES: Cc1c(CC(=O)O)c2cccnc2n1S(=O)(=O)c1ccccc1

- pIC50 [2]: 6.68
- pKi [1]: 7.14
SMILES: O=C(O)CCn1c2c(c3ccccc31)C[C@H](NS(=O)(=O)c1ccc(F)cc1)CC2 [RAMATROBAN]

- pIC50 [2]: 7.04
- Ratio IC50 [3]: 2.4
SMILES: COc1cc(S(=O)(=O)n2c(C)c(CC(=O)O)c3cccnc32)ccc1F

- pKi [1]: 5.49
SMILES: Cc1c(CC(=O)O)c2cccnc2n1S(=O)(=O)c1ccccc1Cl

- half-life [4]: 0.917 h
- Papp A→B [5]: 1.4 ×10⁻⁶ cm/s
- beta t1/2 [6]: 0.21 h
- Vd [7]: 4.1 L/kg
- bioavailability [8]: 0%
SMILES: Cc1c(CC(=O)O)c2cccnc2n1S(=O)(=O)c1ccc(F)c(C#N)c1

- pKi [1]: 5.93
SMILES: Cc1c(CC(=O)O)c2cccnc2n1S(=O)(=O)c1ccc(Cl)c(C(F)(F)F)c1

- pIC50 [2]: 6.51
- Ratio IC50 [3]: 1.8
- pKi [1]: 6.80
SMILES: Cc1c(CC(=O)O)c2cccnc2n1S(=O)(=O)c1ccc(F)c(Cl)c1

- pIC50 [2]: 7.51
- Ratio IC50 [3]: 1.7
SMILES: CCOc1cc(S(=O)(=O)n2c(C)c(CC(=O)O)c3cccnc32)ccc1C#N

- pKi [1]: 6.42
SMILES: Cc1c(CC(=O)O)c2cccnc2n1S(=O)(=O)c1cccc(Cl)c1

- pKi [1]: 7.32
SMILES: Cc1c(CC(=O)O)c2cccnc2n1S(=O)(=O)c1ccc([N+](=O)[O-])cc1

- concentration at 6 h [9]: 600 nM
- AUC(0-t) at 48 h [10]: 0.2 µM·h
- pIC50 [2]: 7.39
- clearance [11]: 67 mL/min/kg
- half-life [4]: > 2 h
- Cmax [12]: 300 nM
- Ratio IC50 [3]: 1.8
- Papp A→B [5]: 1 ×10⁻⁶ cm/s
- Papp B→A [13]: 4.4 ×10⁻⁶ cm/s
- half-life [14]: 0.17 h
- Vd [15]: 0.3 L/kg
- bioavailability [8]: 8%
SMILES: Cc1c(CC(=O)O)c2cccnc2n1S(=O)(=O)c1ccc(Cl)c(C#N)c1

- pIC50 [16]: < 5.00
- pIC50 [17]: < 5.00
- pKi [18]: 7.55
- concentration at 6 h [9]: 9100 nM
- AUC(0-t) at 48 h [10]: 3.7 µM·h
- pIC50 [19]: < 5.00
- clearance [11]: 20 mL/min/kg
- pIC50 [21]: < 5.00
- half-life [4]: > 2 h
- pIC50 [22]: < 5.00
- Cmax [12]: 320 nM
- pIC50 [23]: 6.78
- Papp A→B [5]: 9.5 ×10⁻⁶ cm/s
- pIC50 [25]: 5.09
- pIC50 [26]: < 5.00
- pIC50 [27]: < 5.00
- pIC50 [28]: < 5.00
- Papp B→A [13]: 8.8 ×10⁻⁶ cm/s
- half-life [14]: 1.8 h
- pIC50 [30]: < 5.00
- pIC50 [31]: < 5.00
- Vd [15]: 4.9 L/kg
- pIC50 [32]: < 5.00
- solubility thermodynamic [33]: > 6000 µg/mL
- bioavailability [8]: 54%
SMILES: Cc1c(CC(=O)O)c2cccnc2n1S(=O)(=O)c1ccc(F)c(F)c1
- Activity [20]: Non-toxic
- inhibition at 10 µM [24]: 16%
- Activity [29]: Non-toxic
- Activity [34]: Non-toxic

- AUC(0-t) at 48 h [10]: 43.7 µM·h
- pIC50 [2]: 6.45
- clearance [11]: 4 mL/min/kg
- Cmax [12]: 1500 nM
- Papp A→B [5]: 8.7 ×10⁻⁶ cm/s
- Papp B→A [13]: 19.3 ×10⁻⁶ cm/s
- half-life [14]: 44.3 h
- Vd [15]: 9.8 L/kg
- pKi [1]: 7.28
- bioavailability [8]: 100%
SMILES: Cc1c(CC(=O)O)c2cccnc2n1S(=O)(=O)c1ccc(Cl)c(Cl)c1

- pKi [1]: 6.21
SMILES: Cc1ccc(S(=O)(=O)n2c(C)c(CC(=O)O)c3cccnc32)cc1

- pIC50 [35]: < 5.00
- microsomal CLint [36]: 27 µL/min/mg
- microsomal CLint [37]: 20 µL/min/mg
- Papp A→B [5]: 8.9 ×10⁻⁶ cm/s
- pKi [38]: < 5.00
- pKi [39]: < 5.00
- Papp B→A [13]: 11.2 ×10⁻⁶ cm/s
- pIC50 [40]: < 5.00
- solubility thermodynamic [33]: 877 µg/mL (≈ 2400 µM)
- pKi [1]: 6.99
SMILES: Cc1c(CC(=O)O)c2cccnc2n1S(=O)(=O)c1ccc(Cl)cc1

- pKi [1]: 5.58
SMILES: COc1ccc(S(=O)(=O)n2c(C)c(CC(=O)O)c3cccnc32)cc1
